Source: ChEMBL document CHEMBL1125133, “Benzodiazepine receptor binding activity of 9-(1-phenylethyl)purines” (J Med Chem, 1990)

Tests used:
[1] = target: GABA-A receptor; anion channel; assay: Inhibitory concentration against specific binding of [3H]diazepam to Benzodiazepine receptor in rat brain; format: tissue-based
[2] = species: Rattus norvegicus; assay: Percent change in conflict responding in Long-Evans rats; format: functional
Procedure, shortened: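 Long-Evans rats on a modified Geller–Seifter conflict schedule. Dosed by oral gavage at 25 mg/kg as a 0.5% methylcellulose suspension, with chlordiazepoxide at 20 mg/kg. Read-out is percent change in conflict responding, mean ±.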

[3] = target: T1, GABA-A receptor; anion channel (Rattus norvegicus) (UniProt O09028+P15431+P18506+P18508+P19969+P20236+P23574+P23576+P28471+P28473+P30191+P62813+P63079+P63138+Q91ZM7+Q9ES14); assay: Inhibition of [3H]-diazepam binding to rat brain GABA-A benzodiazepine receptor at 100 uM
[4] = target: T1, GABA-A receptor; anion channel (Rattus norvegicus); assay: Inhibition of [3H]diazepam binding to rat brain GABA-A Benzodiazepine receptor at 100 uM

C[C@H](c1ccccc1)n1cnc2c(N(C)C)ncnc21
IC50 [1]: 100000 nM

C[C@@H](c1ccccc1)n1cnc2c(N(C)C)ncnc21
Change [2]: 5%

CN(C)c1ncnc2c1ncn2Cc1cccc(O)c1
Change [2]: 2%

CC(=O)Oc1cccc(Cn2cnc3c(N(C)C)ncnc32)c1
Change [2]: 2%

CSc1ncnc2c1ncn2Cc1ccccc1
Change [2]: 13%

CC(c1cccc(O)c1)n1cnc2c(O)ncnc21 (racemic)
IC50 [1]: 2200 nM

CC(=O)Oc1cccc(C(C)n2cnc3c(N(C)C)ncnc32)c1 (racemic)
IC50 [1]: 380 nM

CC(c1cccc(O)c1)n1cnc2c(N(C)C)ncnc21 (racemic)
IC50 [1]: 480 nM | Change [2]: -7%

CC(c1cccc(N)c1)n1c(Br)nc2c(N(C)C)ncnc21 (racemic)
IC50 [1]: 520 nM | Change [2]: 5%

CSc1ncnc2c1ncn2C(C)c1cccc(OC(C)=O)c1 (racemic)
IC50 [1]: 1700 nM

CC(c1cccc(N)c1)n1cnc2c(N(C)C)ncnc21 (racemic)
IC50 [1]: 160 nM | Change [2]: -22%

CSc1ncnc2c1ncn2C(C)c1cccc(O)c1 (racemic)
IC50 [1]: 1200 nM

CC(=O)Oc1cccc(C(C)n2cnc3c(O)ncnc32)c1 (racemic)
inhibition [3]: 68%

CC(c1cccc(O)c1)n1cnc2c(S)ncnc21 (racemic)
inhibition [4]: 64%
